Assay outcomes: PubChem, several laboratories
The full list was thinned out, with hits kept by preference.
Diaph act CS = diaphorase activation or chemical reduction counter-screen. Diaphorase/resazurin coupled assay, resorufin fluorescence, 16 min; hits give high values; 1 = vehicle wells, 0 = NADH-free wells. activation factor at 20 µM. 190,000 tested, 0.005% active. AID 1229;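 active = diaphorase activity raised at least twofold by the compound at 20 µM; inactive = activation factor below 2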
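Material: purified diaphorase enzyme from Clostridium kluyveri / Medium: HEPES pH 7.4 buffer with MgCl2 and Tween 20 / Schedule: enzyme reaction of 16 min at room temperature / Measured by: resorufin fluorescence, excitation 544 nm, emission 590 nm / Evaluation: rise in resorufin formation, marking diaphorase activation or chemical reduction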
DTT redox prof = compounds producing H2O2 with reducing agent – biochemical, NIH compound library profiling, artefact control for MLSCN library redox annotation, primary screen; DTT-dependent redox cycling H2O2, phenol red/HRP absorbance; 100% = 100 µM peroxide control, 0% = buffer; activation, % at 10 µM; 200,000 tested, 0.03% active;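 active = activation of at least 50% relative to the plate's high and low controls in the primary single-dose screen; inactive = activation below 50%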;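 note: compound incubated with DTT at 0.8 mM final as the reducing agent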
G6PDH counter = counter-screen for G6PDH assay hits: L. mesenteroides G6PDH inhibition | Purified L. mesenteroides G6PDH, diaphorase/resazurin coupled fluorescence, 45 min | inhibition, % at 5 µM | 200,000 tested, 0.12% active
L major viab = reduces viability of Leishmania major promastigotes; resazurin fluorescence viability; 200,000 tested, 9% active; inhibition, % at 10 µM; AID 1063;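 note: promastigotes grown with compound for 44 hours at 28 °C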
Diaphorase inh = inhibits diaphorase or chemically oxidizes, flagging diaphorase assay artifacts. diaphorase resazurin-to-resorufin fluorescence, NADH, 16 min; bacterial (C. kluyveri) enzyme, not human. inhibition, % at 20 µM. 190,000 tested, 0.69% active. AID 1217;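 active = primary screen inhibition at 20 µM above a set limit, cut at about 50% in these data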;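 note: plate controls were DMSO with full reaction for no effect and wells lacking NADH for full effect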
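Test system: Clostridium kluyveri diaphorase enzyme / Quantity: diaphorase at 0.14 U/mL in enzyme working solution / Incubation: 16-min room-temperature incubation before reading / Benchmarks: NADH-free wells as positive control, DMSO-only neutral wells / Signal: resorufin fluorescence 544/590 nm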
PfGluPho inh = PfG6PD (Plasmodium falciparum) enzyme inhibition. PfGluPho enzyme, NADPH resazurin-diaphorase fluorescence. AID 504690. 350,000 tested, 0.78% active. inhibition, % at 20 µM;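 active = inhibition reaching at least a set limit at 20 µM in the primary screen, cut at about 59% in these data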;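 note: 0% = DMSO wells with substrate and 100% = DMSO wells lacking glucose-6-phosphate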
Lmaj promast 1uM = L. major promastigote growth inhibition, 1 uM repeat | shares compounds with L major viab | resazurin fluorescence, 48 h | inhibition, % at 1 µM | 1,100 tested, 13% active | AID 1258;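 active = inhibition above about 50% in both repeat tests, limit read from the data; inconclusive = one repeat under the set limit, the other over it; inactive = both repeats under the set limit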
* = called active by the depositor; ? = inconclusive; . = no result shown. Cut-off read from the data, not from the text of the source, unless noted: active = inhibition above about 50%; inactive = the rest.

SMILES	Diaph act CS	DTT redox prof	G6PDH counter	L major viab	Diaphorase inh	PfGluPho inh	Lmaj promast 1uM
Cc1cccc(CN2C(=O)CCSc3ccc(Cl)cc32)c1	0.9	2.0	-4.6	0.9	11.2	-23.8	.
Cn1nc([N+](=O)[O-])nc1Sc1nnc(-c2ccccc2)o1	1	0.0	1.3	99.3*	-2.7	22.6	-2.2
Cc1ccc([N+](=O)[O-])cc1-c1ccc(/C=N/NC(=O)c2cc3c(ccc4ccccc43)o2)o1	0.8	-3.2	1.2	99.8*	16.7	-7.7	14.7
CCOC(=O)c1cc2oc(C(c3nnnn3C3CCCCC3)N3CCOCC3)cc2[nH]1 (stereo not given)	0.8	8.0	10.6	82.5*	19.6	-0.5	3.2
CC(=O)Nc1ccc(NC2=Nc3ccccc3N3C2=Nc2c(c(C)nn2-c2ccccc2)C3c2ccccc2)cc1 (stereo not given)	1	3.7	8.5	56.4*	-0.6	11.7	4.7
COC(=O)c1nn(-c2nc(-c3ccc(OC)c(OC)c3)cc(C(F)(F)F)n2)cc1[N+](=O)[O-]	0.8	-0.2	3.1	7.6	18.1	-1.6	.
Clc1ccc(CNc2ccccc2NCc2ccc(Cl)nc2)cn1	0.7	-0.5	15.6	-7.7	30.5	-4.8	.
c1ccc(C(c2ccccc2)c2nc(-c3cccnc3)no2)cc1	0.9	2.1	2.6	67.8*	14.7	-8.1	-10.4
O=C(CSc1nc2scc(-c3ccccc3)c2c(=O)[nH]1)NC1CCCCC1	1.1	-1.5	3.7	54.5*	-7.4	.	3.3
CCOC(=O)Cc1csc(NC(=O)CSc2nc(=O)[nH]c3c2CCCC3)n1	.	.	.	.	.	8.3	.
COc1ccc(CCNC(=O)C(=O)N2CCCCC2)cc1OC	0.9	-1.2	1.1	-4.0	8.2	-4.3	.
COc1cccc2c(=O)c3c([nH]c12)OC(C)(C)C3	.	.	.	.	.	5.1	.
O=C(CNc1cccc2ccccc12)N/N=C/c1ccc(C(=O)O)cc1	0.8	0.4	-14.3	-9.0	15.6	7.0	.
O=C1N(Cc2cccc(Cl)c2)C[C@@H]2C[C@@H](c3cccc4cccnc34)N3CCC[C@@]123	1	-1.3	8.4	38.9	3.9	-9.6	.
CC(O)CNCc1cccc2ccccc12 (stereo not given)	0.9	0.4	1.6	-2.8	5.1	-3.2	.
Cc1cc(Nc2ncc(Cl)cc2Cl)n(-c2ccccc2C)n1	1	0.7	6.8	81.9*	-4.0	-4.6	-10.6
Cc1nc2ccccc2cc1C(=O)N/N=C/c1ccco1	0.9	0.2	14.9	70.0*	6.0	-2.5	-3.6
COc1ccc(C2=Nn3c(nnc3C(F)(F)F)SC2)cc1	.	.	.	.	.	4.8	.
N#Cc1cc(Oc2cccc3cccnc23)c(-n2nnc3ccccc32)cc1C#N	0.9	4.9	-2.6	68.7*	12.3	49.9	-10.3
CC(C)(C)c1ccc(S(=O)(=O)N2C=CC(C(F)(F)F)=NCC2)cc1	0.8	-0.1	4.1	59.0*	20.7	1.1	-12.7
Cc1ccc(OCCN2CCNCC2)c([N+](=O)[O-])c1	0.9	-0.1	1.7	25.7	8.5	4.3	.
O=[N+]([O-])c1ccccc1/C=C/CN1CCCCC1CO (stereo not given)	.	.	.	.	.	-6.4	.
Cc1ccc(CNC(=O)c2cn(C3CCCCC3)c(=O)c3c2c2ccccc2n3C)o1	0.8	0.3	-4.2	53.2*	24.3	42.9	-20.4
Cc1cc(C=O)c2c(c1)C=CC1(Oc3ccccc3C(=O)N1C)O2 (stereo not given)	0.8	0.8	5.1	100.0*	16.9	.	-8.8
CCOC(=O)NC(=O)CSc1nnc(C2CC2)n1Cc1ccco1	1.1	-0.6	5.8	-5.7	-8.7	0.7	.
SMILES	Diaph act CS	DTT redox prof	G6PDH counter	L major viab	Diaphorase inh	PfGluPho inh	Lmaj promast 1uM
CC(=O)Nc1nc(-c2ccc3c(c2)CC(C)N3C(=O)C2CC2)c(C)s1 (stereo not given)	.	.	.	.	.	36.6	.
OCCN1CCN(CC#CCC(c2ccccc2)c2ccccc2)CC1	.	.	.	.	.	2.0	.
COc1ccc(C(=O)NCC2OCCc3ccccc32)c(O)c1 (stereo not given)	0.8	-0.1	15.9	52.8*	18.7	-4.2	-6.0
COc1ccc(S(=O)(=O)NCC(c2cccnc2)N2CCN(C)CC2)cc1C (stereo not given)	1	0.0	1.7	0.4	-4.5	-2.5	.
CCCCCCCC1CC(CSC(=N)N)OC1=O (stereo not given)	0.9	0.1	-6.5	100.1*	5.6	2.7	8.4
CCC(=O)Nc1ccc2c(c1)nc(CN1CCN(C(C)=O)CC1)n2C	1	-14.7	11.4	-2.8	3.7	2.8	.
COc1ccccc1N(CC(=O)N/N=C(\C)c1ccc(F)cc1)S(=O)(=O)c1ccccc1	.	.	.	.	.	1.4	.
Cc1cc(C)n(S(=O)(=O)/C=C/c2ccccc2)n1	0.9	2.5	-2.2	97.8*	5.9	9.7	-1.6
CCCCOc1cccc(C(=O)NC(=S)Nc2cccc(NC(=O)c3ccccc3Cl)c2)c1	0.8	0.2	10.8	20.3	16.0	8.3	.
O=C(CCN1C(=O)c2ccccc2S1(=O)=O)NCc1ccccc1	.	.	.	.	.	-1.4	.
c1ccc(-c2nc(-c3cccs3)[nH]c2-c2ccccc2)cc1	0.9	1.7	0.4	53.4*	8.3	5.7	8.3
O=c1c2ccccc2nc2ccc(NCc3cccs3)nn12	0.9	-0.2	-0.8	12.1	5.3	-1.5	.
CCOC(=O)c1c(C)oc2c1c(C(c1ccccc1)N1CCOCC1)c(O)c1ccccc12 (stereo not given)	0.6	0.0	15.9	36.4	36.0	16.1	.
CN(C)c1ccc(N2CN=C3SCC(=O)N3C2)cc1	0.9	0.5	23.0	61.5*	10.5	41.0	4.8
O=S(=O)(NCCn1ccc2ccccc21)c1ccccc1	0.9	-0.8	-2.1	-3.8	8.0	14.1	.
Cc1nc(-c2ccccc2)sc1-c1nc(-c2ccncc2)ncc1S(=O)(=O)c1ccccc1	0.8	-1.3	-0.6	58.5*	16.5	35.6	17.5
C=CCc1ccc(OCCCCCN2CCOCC2)c(OC)c1	0.9	-3.0	1.2	99.9*	11.1	-5.0	58.3*
c1ccc2c(c1)CCOC2CNCCCN1CCCCC1 (stereo not given)	1	0.7	0.4	56.2*	-1.8	10.5	-4.6
O=C(O)c1cccc(-c2ccc(/C=C3/SC(=Nc4ccccc4)N(Cc4cccnc4)C3=O)o2)c1	.	.	.	.	.	1.5	.
COC(=O)c1ccc(Cl)c(NC(=O)CN(c2ccc3c(c2)OCO3)S(C)(=O)=O)c1	0.9	0.4	-9.3	2.6	11.1	-20.7	.
Cc1nnc(Nc2ccccn2)c2ccccc12	1	-2.2	-2.9	70.1*	-1.5	-1.4	89.7*
